Test results: ChEMBL document CHEMBL4513216, “Probing the Open Global Health Chemical Diversity Library for Multistage-Active Starting Points for Next-Generation Antimalarials” (ACS Infect Dis, 2020)

Experiment: Toxicity liver stage against HepG2, at 10uM
Assay type: cell-based
Design: test concentration 10 uM, cell line HepG2-A16-CD81EGFP
Settings: human, HepG2-A16-CD81EGFP cells; read-out: INHIBITION
Method in brief: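 Uninfected HepG2-A16-CD81EGFP cells, 3 × 10^3 per well, 1536-well, plated on prespotted compound at 10 μM final, parasite-free screening media added to match infected plates; puromycin 10 μM positive, DMSO 0.5% negative; run in parallel with 48 h PbLuc assay at 37 °C, 5% CO2; viability by CellTiter-Glo luminescence, normalized to controls.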

Row | SMILES | cytotoxicity at 10 µM [%]
1 | N#Cc1c2n(c3c(N)ncnc13)CCCCC2 | 15.1
2 | COCCOc1ncccc1CNC(=O)N1CCOCC1 | -43.8
3 | CCNC(=O)N[C@H]1C[C@@H](Cc2cc(CN3CCCCC3)on2)C1(C)C | -5.46
4 | COc1ccc2nnc(CCCC(=O)NCc3ccccc3)n2n1 | -4.1
5 | COC(=O)c1cc(OC)c(OC)cc1N(C)S(C)(=O)=O | 7.43
6 | CN(C)C(=O)CN1C[C@H]2CCN(C(=O)c3ccccc3)CC[C@H]2S1(=O)=O | 9.1
7 | CC(=O)NCC(=O)NC1CCc2c(ccc(=O)n2CC2CC2)C1 (stereo unspecified) | 7.89
8 | O=C(c1ccoc1)N1CC[C@H]2[C@H]1CCN2S(=O)(=O)C1CC1 | -139
9 | O=C(c1cocn1)N1CCC2(CC1)CC(OCC1CC1)CO2 (stereo unspecified) | 10
10 | O=C(NCc1ccccn1)[C@@H]1COC[C@H]2CNC[C@H]21 | 11.2
11 | CCN(Cc1nonc1C)C(=O)Cn1nc(C(F)(F)F)cc1C | 0.7
12 | CCN(CC)c1nc(C)cc(C(=O)Nc2ccc(Br)cc2)n1 | 6.46
13 | Cc1ccc(OCCCNC(=O)C2(C)CC(=O)N3C=CC=CC3=N2)cc1 (stereo unspecified) | 0.343
14 | Cc1cc(N(C)C)nc(C2COCCN2Cc2cc(C)on2)n1 (stereo unspecified) | -3.55
15 | CN(CCc1ccncc1)Cc1c(C2CCCC2)[nH]c2ncccc12 | 1.46
16 | Cc1cc(N(C)C)nc(C2(C)CCCNC2)n1 (stereo unspecified) | 1.03
17 | COCC(=O)N1CCC(c2cc(N(C)C)cc(C)n2)CC1 | 8.6
18 | CCCN(C(=O)c1cnc(C)cn1)c1nc2c(s1)CCc1c-2cnn1C | -28
19 | Cc1c[nH]nc1C1CCN(S(=O)(=O)N(C)C)CC1 | 0.462
20 | CN(CC1CCOC1)c1ccc(Br)cn1 (stereo unspecified) | 8.35
21 | Cc1cnc(CN2CCCCC2c2nc(-c3ccccc3)no2)cn1 (stereo unspecified) | -42
22 | CN(CC(=O)NCC(F)(F)F)Cc1cccc2c1OCCO2 | -18.7
23 | CC(OCC1CC1)C(=O)Nc1nccn1Cc1ccccc1 (stereo unspecified) | -6.79

Row | SMILES | cytotoxicity at 10 µM [%]
24 | Cc1cc(C(=O)NC(C)Cc2ccc(N(C)C)cc2)n(C)n1 (stereo unspecified) | 1.19
25 | CCCS(=O)(=O)N1CCCC(c2nc(-c3ccccc3)c[nH]2)C1 (stereo unspecified) | 16.2
26 | Cn1cc(CN2CCS(=O)(=O)C(C)(C)C2)cn1 | 0.512
27 | CN(CCc1ccccn1)C(=O)Nc1cccnc1N1CCCC1 | -27.2
28 | CC1CCC(NS(=O)(=O)CC(=O)NC(C2CC2)C2CC2)CC1 (stereo unspecified) | -2.8
29 | CNc1snc(C)c1C(=O)NC(C)CC(=O)c1cccs1 (stereo unspecified) | -0.227
30 | Cc1cc(C(=O)NC2CCN(c3ncccc3C#N)CC2)on1 | 0.0456
31 | COC(=O)C(O)C1CCN(CCc2ccncc2)CC1 (stereo unspecified) | 11.8
32 | C1CCC(CSc2nnnn2C2CC2)OC1 (stereo unspecified) | 5.29
33 | O=C(NCc1nnc2n1CCCCC2)N(Cc1ccccn1)C1CC1 | 2.46
34 | CC(O)(CNC(=O)NCc1cccc(-n2cncn2)c1)c1ccco1 (stereo unspecified) | 15
35 | O=C(NCc1nccn1CCc1ccccc1)NCC1CCC1 | 4.7
36 | CC(CC(=O)NCCNS(C)(=O)=O)C1CCCCC1 (stereo unspecified) | 6.43
37 | Cc1nc(C2CCCN2Cc2cc(Cl)c3c(c2)OCO3)no1 (stereo unspecified) | 7.51
38 | CN(C)CCNC(=O)Nc1cccc(C[S+]([O-])Cc2ccccc2)c1 (stereo unspecified) | 6.59
39 | CCN(C(=O)CN(Cc1cccc(O)c1)C1CCC(O)CC1)C1CC1 (stereo unspecified) | 1.31
40 | Cc1occc1CN(C)C(=O)Nc1ccc(=O)n(C)c1 | -53.5
41 | Cc1ccc(CNC(=O)c2c[nH]nc2NC(=O)C2COCCO2)cc1 (stereo unspecified) | -9.95
42 | Cc1cc(NCc2cccc(C#N)c2)ccc1Br | 7.99
43 | CC(C)(NC(=O)Cc1ccccc1F)C(C)(C)C(=O)O | -9.1
44 | COc1ccccc1C(C)CC(=O)N1CC[C@H](O)C1 (stereo partly specified) | -55.7
45 | Cc1cccc(C2(NCCCS(C)(=O)=O)CCCC2)c1 | 1.3
46 | OC(CNC1CCSCC1)c1cccc(OCc2ccccc2)c1 (stereo unspecified) | 8.22

Row | SMILES | cytotoxicity at 10 µM [%]
47 | CN(C)C(=O)CN1CCO[C@H]2CN(Cc3cccc(F)c3)C[C@H]21 | -97.2
48 | Cc1noc([C@@]23CCO[C@@H]2CCN(S(=O)(=O)c2cccnc2)C3)n1 | -103
49 | c1ccn(Cc2nnc3n2CCCN(c2cnccn2)C3)c1 | -2.2
50 | CCN1CCC2(CC1)CC(NC(=O)c1c[nH]cn1)c1ccccc1O2 (stereo unspecified) | -103
51 | Cc1cccc(-c2nnn3c2COC(CNS(=O)(=O)C2CC2)C3)c1 (stereo unspecified) | -110
52 | CN1CCN(c2ncnc3c2c(C(=O)NC2CC2)c2ccccn23)CC1 | 3.34
53 | COCCN1C[C@H]2[C@@H](C1)N(C(=O)c1cccs1)CC[C@H]2OC | -2.03
54 | CC(C)c1nnsc1CNC(=O)C1CCN(C(=O)C2CCC2)CC1 | -2.75
55 | Cn1ccnc1CN(CCO)C(=O)c1cc2ccccc2o1 | 3.42
56 | CNc1ccnc(NCCSc2nccn2C)n1 | -42.6
57 | CCCc1nnc2sc(C3CCN(C4CCN(C)CC4)CC3)nn12 | -10.6
58 | COc1cc(C#N)ccc1OC12CCCN(CC1)C2 (stereo unspecified) | -19.1
59 | Cc1nc(CCN(C)C(=O)CN2C(=O)OC[C@@H]2c2ccccc2)no1 | -42.2
60 | CC(=O)N1CCN(Cc2c(C)ccc3ccccc23)CC(O)C1 (stereo unspecified) | 11.8
61 | COCCN(Cc1cccnc1)c1nc(C)nc2oc(C)nc12 | -44.1
62 | CO[C@H]1C[C@@H](O)C12CCN(CCOc1ccc(Cl)cc1)CC2 | -9.66
63 | Cc1nc2c(c(N3CCCC(CO)C3)n1)CCN(Cc1ccco1)CC2 (stereo unspecified) | -0.044
64 | Cn1c(N2CCOCC2)nc2cc(C(=O)N3CCC(O)(CO)C3)ccc21 (stereo unspecified) | -4.62
65 | Cc1nc(CN2CC[C@@H]3[C@@H](CCC(=O)N3CCc3c[nH]cn3)C2)co1 | 2.62
66 | CCn1cnnc1CN(C)Cc1c[nH]nc1-c1ccc(F)cc1 | -2.59
67 | N#CC1CCCN(C(=O)Cn2ncc(N3CCCC3)cc2=O)C1 (stereo unspecified) | -6.36
68 | CC1=CC(C)(C)N(CN2C(=O)c3ccccc3C2=O)c2ccccc21 | 5.82
69 | CCOc1cccc(CN(Cc2cnn(C)c2)CC(C)C)c1O | -7

Row | SMILES | cytotoxicity at 10 µM [%]
70 | CC(C)Cc1cc(CNC(=O)c2cccc3c2NCCC3)no1 | -50.7
71 | CC(C)c1cc(NCC2(CO)CCCC2)ncn1 | 11.9
72 | CCn1c(CC2CCN(C(=O)c3ccnn3C)CC2)n[nH]c1=O | -51.1
73 | CN(CCCc1nccn1C)C(=O)C1COc2ccccc2C1 (stereo unspecified) | -9.1
74 | c1cncc(CN(CCCn2ccnc2)CC2CCOC2)c1 (stereo unspecified) | 1.79
75 | Cc1nn(C)c(C)c1C(C(=O)O)N1CC=C(c2ccccc2)CC1 (stereo unspecified) | -2.11
76 | c1cc2ccc(N3CCN(Cc4ccc5c(c4)OCO5)CC3)nc2[nH]1 | -6.07
77 | CN1N=C(C(=O)N2CCCC(CCc3ccccc3F)C2)CCC1=O (stereo unspecified) | -6.67
78 | CCc1nnc(N2C[C@@H](NC(C)=O)[C@H](c3ccc(C)o3)C2)s1 | -54.5
79 | CN(C(=O)c1cccc(NCC(=O)O)c1)C(C1CC1)C1CC1 | 5.01
80 | Cc1cc(NC(=O)CCn2cncn2)no1 | 2.89
81 | c1coc(CN2CCn3c(nc4ccccc43)C2)c1 | 21.8
82 | Cn1ncc2c(NCCCOc3cccnc3)nc(C3CCCC3)nc21 | 2.94
83 | Cc1cccnc1CN(C)CC1(O)CCCN(CC2CCCCC2)C1=O (stereo unspecified) | -4.09
84 | CN1CCN(c2cc(CCNC(=O)C3CCC3)nc(C3CC3)n2)CC1 | 0.462
85 | Cc1ncncc1C(=O)Nc1cnn(CC(=O)NC2CCCC2)c1 | 4.88
86 | CCC1CCCCN1Cc1ncc(C(C)(C)C)o1 (stereo unspecified) | -3.48
87 | Cc1nnc2n1CCN(C(=O)c1cc(C)n(-c3ccccc3)c1C)C2 | -4.94
88 | Cc1ccc(C(=O)N2CCCCC2CNC(N)=O)cc1F (stereo unspecified) | -6.56
89 | Cc1cc(C)n(CC2CCCN2CCc2ccccn2)n1 (stereo unspecified) | -8.01
90 | CCOc1cc(/C=C/c2ncc(C(=O)O)s2)cc(Br)c1OC | 7.59
91 | CCOc1cccc(C(=O)N2CCN(c3nccc(OC)n3)CC2)c1 | 5.41
92 | Cc1nc(CN(C)C2CCN(Cc3sc(C)nc3C)C2)no1 (stereo unspecified) | -8.99

Row | SMILES | cytotoxicity at 10 µM [%]
93 | Cc1nn(C)c(C)c1CC(=O)N1CCCC(n2ccnc2)C1 (stereo unspecified) | -11.5
94 | CNS(=O)(=O)c1ccc(C(=O)N2CCCC2Cc2ccccc2)o1 (stereo unspecified) | -8.53
95 | COc1cccc(CCNC(=O)CN2CCN(C)CC2C)c1 (stereo unspecified) | -16.7
96 | CCOCCN1CCN(Cc2cccc(C(=O)N(C)C)c2)CC1 | -13.5
97 | CC(C)(NCC(=O)NCCC#N)c1ccc2c(c1)OCCO2 | -4.03
98 | CN(C)c1ccc(CCNC(=O)NCc2ccc(N(C)C)nc2)cc1 | -11.2
99 | COCc1cccc(CNCc2c(C)nn(C)c2N(C)C)c1 | 1.08
100 | CCOc1ncccc1NC(=O)NC1CCN(S(C)(=O)=O)CC1 | -7.96
101 | Cn1c(CN2CCOC(c3nc(C(C)(C)C)n[nH]3)C2)nnc1C1CC1 (stereo unspecified) | 5.37
102 | Cc1ncc(CN2CCCC2)c2cc(C(=O)c3ccc(Br)cc3)oc12 | 1.46
103 | Cc1cc(CN2C[C@H](OCC3CCOCC3)[C@H]3COC[C@H]32)oc1C | 6.88
104 | c1cnc(N2CCOCC3(C2)CN(c2nccs2)CCO3)nc1 (stereo unspecified) | -104
105 | Cn1cc(CNC2CC3(CCN(S(C)(=O)=O)CC3)c3ccccc32)cn1 (stereo unspecified) | -110
106 | Cc1ccc(C(=O)N2CCc3c(CN4CCCC4)nn(C)c3C2)cc1C | -4.86
107 | CCc1ccc(CN2CC[C@@H]3NC(=O)CC[C@@H]32)o1 | 3.06
108 | Cc1cccc(COC2COC3(CCN(S(C)(=O)=O)CC3)C2)n1 (stereo unspecified) | 8.98
109 | Cn1nc(Cn2cccn2)c2c1CN(C1CCOCC1)C2 | 10.1
110 | O=C(N1CCOCC1)N1C2CCC(O)(CC2)C1CN1CCOCC1 (stereo unspecified) | -1.94
111 | CC(C)c1nnc(N2C[C@H]3CC[C@@H](C2)N(CC2CCC2)C3)s1 | -7.38
